Values joined by “and” are separate entries in the source; they are usually repeats but may differ in a detail not shown here. Equal entries are not always repeated.
Assays:
[1] = molecular target: T1, r3β-HSD1 (Rattus norvegicus, UniProt P22071); assay: r3β-HSD1 activity, conversion of P5 to P4 in rat testicular microsome; assay type: biochemical; conditions: for Residual r3β-HSD1 activity: 100 µM chemical, relative to DMSO control; for IC50: IC50, rat 3β-HSD1, testicular microsome, 0.2 µM P5, 0.2 mM NAD+, 30 min; for increase of inhibitory effect relative to CUR: r3β-HSD1; for Mode action: rat 3β-HSD1, vs. P5, mixed model and Lineweaver-Burk plot
T1 sequence (P22071 1-373): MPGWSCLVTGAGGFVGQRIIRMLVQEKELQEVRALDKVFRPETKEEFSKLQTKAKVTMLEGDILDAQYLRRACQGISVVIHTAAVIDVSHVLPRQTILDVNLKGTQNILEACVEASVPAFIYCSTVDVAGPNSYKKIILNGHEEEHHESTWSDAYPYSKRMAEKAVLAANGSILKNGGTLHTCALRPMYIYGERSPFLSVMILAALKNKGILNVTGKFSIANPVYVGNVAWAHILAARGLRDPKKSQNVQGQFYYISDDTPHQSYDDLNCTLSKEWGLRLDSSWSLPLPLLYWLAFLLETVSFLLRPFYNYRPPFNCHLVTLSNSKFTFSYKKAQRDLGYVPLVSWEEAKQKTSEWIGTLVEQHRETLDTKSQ
Summary of the method: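 Testes came from 90-day male Sprague-Dawley rats. Microsomes were isolated from homogenate in 0.25 M sucrose PBS (pH 7.2) by spins at 700, 14,500 and twice 105,000 ×g. Reactions used 5 µg microsomal protein, 0.2 µM P5 and 0.2 mM NAD+ in PBS for 30 min. […] P4 by HPLC-MS/MS with T-d5 internal standard; n = 4.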

[2] = molecular target: T2, h3β-HSD2 (Homo sapiens, UniProt P26439); assay: h3β-HSD2 activity, conversion of P5 to P4 in KGN cell homogenate; assay type: biochemical; conditions: for Residual h3β-HSD2 activity: 100 µM chemical, relative to DMSO control; for IC50: IC50, human 3β-HSD2, KGN cell homogenate, 0.2 µM P5, 0.2 mM NAD+, 30 min; for Mode action: human 3β-HSD2, vs. P5, mixed model and Lineweaver-Burk plot
T2 sequence (P26439 1-372): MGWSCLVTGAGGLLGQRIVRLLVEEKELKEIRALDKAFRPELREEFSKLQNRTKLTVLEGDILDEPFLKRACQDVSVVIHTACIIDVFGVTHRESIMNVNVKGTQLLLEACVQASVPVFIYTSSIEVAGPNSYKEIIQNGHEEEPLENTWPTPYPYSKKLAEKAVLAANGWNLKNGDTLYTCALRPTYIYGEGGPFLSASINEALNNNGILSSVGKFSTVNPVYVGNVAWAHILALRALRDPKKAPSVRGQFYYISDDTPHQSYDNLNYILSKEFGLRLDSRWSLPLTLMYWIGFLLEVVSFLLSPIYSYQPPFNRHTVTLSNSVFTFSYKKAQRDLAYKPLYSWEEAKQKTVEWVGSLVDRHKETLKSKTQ

[3] = system: human KGN cells; assay: P4 output in human KGN cells under basal and FSK-stimulated conditions; assay type: cell-based; conditions: basal condition, 24 h
Summary of the method: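 KGN human granulosa-like cells grown in DMEM/F12 with 10% FBS and 1% antibiotics at 37 °C, 5% CO2. Seeded at 1 × 10^6 cells/well and treated for 24 h with 0, 10, 20 or 40 µM test compound, either without forskolin (basal) or with 10 µM forskolin. P4 in the medium was quantified by HPLC-MS/MS. n = 4; one-way ANOVA with Dunnett's test vs control.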

[4] = cited from earlier work
[5] = ref GuideChem; cited from earlier work
[6] = system: human 11β-HSD1; conditions: cited from earlier work
[7] = system: human 11β-HSD2; conditions: cited from earlier work
[8] = system: human 17β-HSD3; conditions: cited from earlier work

Structure (SMILES)	Km ([1]; read-out: apparent Km, substrate P5, r3β-HSD1, Michaelis-Menten kinetics)	Km ([2]; read-out: apparent Km, substrate P5, h3β-HSD2, Michaelis-Menten kinetics)	Residual h3β-HSD2 activity [2]	Ki [1]	Residual r3β-HSD1 activity [1]	IC50 [1]	increase of inhibitory effect relative to CUR [1]	Mode action [1]	Ki [2]	IC50 [2]	Mode action [2]	lowest concentration that markedly decreased basal P4 output [3]	half-lives [4]	LogP [5]	higher potency to inhibit r3β-HSD1 than h3β-HSD2 ([1]; r3β-HSD1 vs h3β-HSD2)	IC50 [6]	IC50 [7]	clearance from the body [4]	IC50 [8]
CC(=O)[C@H]1CC[C@H]2[C@@H]3CC=C4C[C@@H](O)CC[C@]4(C)[C@H]3CC[C@]12C [P5, pregnenolone]	0.32 ± 0.1 µM	3.08 ± 0.81 µM																	
COc1cc(/C=C/C(=O)CC(=O)/C=C/c2ccc(O)c(OC)c2)ccc1O [CUR, curcumin]			< 25 % of the control	4.21 µM	< 20 % of the control	4.06 ± 1.1 µM		Mixed			Mixed	20 µM		3.37	about 3 fold	~10 µM and 10 to 15 µM	~14.5 µM and 10 to 15 µM	rapid clearance	~67.3 µM and > 50 µM

More lines, main results first:

Km ([1]; read-out: apparent Km, substrate P5, r3β-HSD1, Michaelis-Menten kinetics)	Km ([2]; read-out: apparent Km, substrate P5, h3β-HSD2, Michaelis-Menten kinetics)	Residual h3β-HSD2 activity [2]	Ki [1]	Residual r3β-HSD1 activity [1]	IC50 [1]	increase of inhibitory effect relative to CUR [1]	Mode action [1]	Ki [2]	IC50 [2]	Mode action [2]	Structure (SMILES)	lowest concentration that markedly decreased basal P4 output [3]	half-lives [4]	LogP [5]	higher potency to inhibit r3β-HSD1 than h3β-HSD2 ([1]; r3β-HSD1 vs h3β-HSD2)	IC50 [6]	IC50 [7]	clearance from the body [4]	IC50 [8]
		≥ 50 % of the control									COc1cc(CCC(O)CC(O)CCc2ccc(O)c(OC)c2)ccc1O (stereo not shown) [OHC, octahydrocurcumin]								
		< 25 % of the control	1.56 µM	< 20 % of the control	1.22 ± 0.31 µM	2 fold	Mixed	1.12 µM	1.68 ± 0.39 µM	Competitive	O=C(/C=C/c1ccc(O)cc1)CC(=O)/C=C/c1ccc(O)cc1 [BDMC, bisdemethoxycurcumin]	10 µM	2 to 4 h						
		≥ 50 % of the control		around 50 % of the control	103 ± 11.6 µM				109 ± 19.2 µM		COc1cc(CCC(=O)CC(=O)CCc2ccc(O)c(OC)c2)ccc1O [THC, tetrahydrocurcumin]			3.691					
		< 25 % of the control	2.18 µM	< 20 % of the control	2.15 ± 0.27 µM	1 fold	Mixed	3.85 µM	3.27 ± 0.38 µM	Mixed	COc1cc(/C=C/C(O)=C/C(=O)/C=C/c2ccc(O)cc2)ccc1O [DMC, demethoxycurcumin]	10 µM	2 to 4 h						
